LMPTP inh: LMPTP phosphatase inhibitors, primary screen, biochemical, fluorescence intensity, uHTS. recombinant LMPTP-A, OMFP fluorogenic substrate. hit rate 0.22% among 360,000. AID 651560, 2012. inhibition, % at 20 µM. Low molecular weight phosphotyrosine protein phosphatase (Homo sapiens), P24666;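 active = compounds that cut the enzyme signal by at least half of the control window in the single-dose screen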;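 also: plate controls were DMSO wells with enzyme plus substrate for no effect and substrate without enzyme for full effect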
Target sequence (P24666 whole entry, looked up): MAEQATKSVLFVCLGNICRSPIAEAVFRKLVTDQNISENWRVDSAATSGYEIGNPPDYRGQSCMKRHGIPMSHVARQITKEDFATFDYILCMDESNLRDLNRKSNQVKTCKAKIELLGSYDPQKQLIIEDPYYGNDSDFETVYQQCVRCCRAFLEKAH
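Assay system: LMPTP-A, protein tyrosine phosphatase of low molecular weight / Medium: pH 6.0 Bis-Tris buffer with DTT and Triton X-100 / Schedule: 50 min enzyme reaction at room temperature, protected from light / Measured by: endpoint fluorescence intensity from OMFP dephosphorylation / Read-out basis: % inhibition relative to no-enzyme and uninhibited control wells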
STEP inh: STEP phosphatase inhibitors, primary screen, biochemical, fluorescence intensity, uHTS; Tyrosine-protein phosphatase non-receptor type 5 (Homo sapiens), P54829; recombinant STEP, OMFP fluorogenic substrate; inhibition, % at 20 µM; hit rate 0.25% among 360,000;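 active = inhibition at 20 µM, scaled per plate between control wells, above about 37%, limit read from the data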;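 also: 0% = DMSO with enzyme and substrate and 100% = substrate only without enzyme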
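Assay system: isolated STEP enzyme / Timing: 20 min at room temperature, dark / Doses: 20 µM, 1% DMSO / Technique: fluorescence intensity, excitation 480 nm, emission 540 nm / Reagent: fluorogenic phosphatase substrate OMFP at 25 µM final / Measure: percent inhibition scaled to no-enzyme and uninhibited-enzyme controls, plate-pattern corrected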
PP5 primary: PP5 phosphatase inhibitors, primary screen, biochemical, fluorescence | purified PP5c, OMFP substrate fluorescence | inhibition, % at 6.7 µM | hit rate 0.18% among 320,000 | AID 1987, 2009 | Serine/threonine-protein phosphatase 5 (Homo sapiens), P53041;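 active = inhibition above the campaign's mean inhibition across all tested compounds plus 3 SD, cut at about 9.5% in these data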;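 also: 0% = DMSO only and 100% = 100 µM cantharidin control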
Target sequence (P53041 whole entry, looked up): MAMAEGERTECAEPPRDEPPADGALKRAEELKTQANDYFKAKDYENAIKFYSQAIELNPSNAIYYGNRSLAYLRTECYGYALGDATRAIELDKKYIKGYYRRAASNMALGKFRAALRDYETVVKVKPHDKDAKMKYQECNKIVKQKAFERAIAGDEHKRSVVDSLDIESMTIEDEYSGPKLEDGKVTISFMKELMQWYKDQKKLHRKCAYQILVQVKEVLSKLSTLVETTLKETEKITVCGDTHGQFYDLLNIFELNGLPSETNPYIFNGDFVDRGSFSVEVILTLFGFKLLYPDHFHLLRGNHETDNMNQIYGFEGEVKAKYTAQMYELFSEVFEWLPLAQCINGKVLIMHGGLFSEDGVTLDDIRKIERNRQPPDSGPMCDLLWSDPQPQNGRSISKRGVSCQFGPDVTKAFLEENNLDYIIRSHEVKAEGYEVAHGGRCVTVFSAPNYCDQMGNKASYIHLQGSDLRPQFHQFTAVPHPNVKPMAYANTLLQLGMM
PP1 counter: PP1-alpha phosphatase inhibitors, primary screen, counter-screen for PP5 inhibitor project, biochemical, fluorescence, OMFP substrate, single point; purified PP1alpha; AID 2235, 2010; hit rate 0.9% among 320,000; Serine/threonine-protein phosphatase PP1-alpha catalytic subunit (Homo sapiens), P62136; inhibition, % at 6.7 µM;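 active = inhibition above the mean inhibition of all tested compounds plus 3 SD, computed separately for each screening campaign, cut at about 15% in these data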
Scp-1 inhibitor: Scp-1 phosphatase inhibitors, primary screen, biochemical, colorimetric, uHTS; Carboxy-terminal domain RNA polymerase II polypeptide A small phosphatase 1 (Homo …; Recombinant Scp1, phosphopeptide, malachite green phosphate absorbance; inhibition, % at 20 µM; hit rate 0.88% among 340,000;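 active = inhibition above about 50% at 20 µM, limit read from the data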;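 also: plate controls were DMSO wells with enzyme for no effect and wells lacking enzyme for full effect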
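assay system = SCP-1 phosphatase catalytic domain, residues 76-261 | buffer or medium = 50 mM Tris acetate pH 5.5, 0.005% Tween-20, 10 mM MgCl2 | incubation = enzyme reaction 45 min at room temperature, colour 5 min, stabilisation 30 min | signal = Phosphate-binding colour reagent, absorbance read at 630 nm | measure = % inhibition at 20 µM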
Scp-1 conf: Scp-1 phosphatase inhibitors, retest, confirmation, biochemical, colorimetric, single concentration | shares compounds with Scp-1 inhibitor | recombinant SCP-1 catalytic domain, phosphate release, malachite green absorbance | inhibition, % at 20 µM | hit rate 61% among 2,500 | AID 540281, 2011;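 also: plate controls were DMSO with enzyme for no effect and buffer wells lacking enzyme for full effect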
MG interference: colorimetric readout interference by compounds, confirmation, artefact control for Scp-1 inhibitor project, biochemical, single concentration; shares compounds with Scp-1 inhibitor; Colorimetric interference counterscreen, malachite green absorbance 630 nm; apparent inhibition (interference), % at 20 µM; 2,500 tested, under 10 active; AID 540313, 2011;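 also: compounds added after enzyme reaction finished so only phosphate colour detection is probed; plate controls were DMSO wells with completed Scp-1 reaction for no effect and substrate wells lacking enzyme for full effect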
Scp1 DSF: Scp-1 binding by thermal shift, confirmation, orthogonal assay for Scp-1 inhibitor project, biophysical, differential scanning fluorimetry; AID 540329, 2011; hit rate 25% among 1,500; shares compounds with Scp-1 inhibitor; Recombinant SCP1, Sypro Orange thermal shift Tm; thermal shift relative to vanadate control, % at 40 µM;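 active = substances whose mean melting-temperature shift, as a percentage of the reference inhibitor's shift, reaches about 5.3%, limit read from the data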;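 also: 0% = Tm of DMSO wells and 100% = Tm with sodium orthovanadate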
Starred values were filed as active, the others as inactive; · = no result given. This is a sample that favours compounds with a hit; in the whole collection about 1.9% have one here.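 The calls were made as follows, unless noted: active = inhibition of at least 30% at 20 µM; inactive = the rest.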

SMILES	LMPTP inh	STEP inh	PP5 primary	PP1 counter	Scp-1 inhibitor	Scp-1 conf	MG interference	others
O=C(CSc1n[nH]c(-c2ccccc2)n1)NC(=O)NCc1ccco1	17	6	0	-5	68*	55*	-11	Scp1 DSF=1
Cc1c(Cl)c([N+](=O)[O-])nn1Cc1ccc(C(=O)N/N=C\c2ccccn2)o1	-2	-4	1	3	1	·	·
Cc1ccc(C(=O)O)cc1-c1ccc(C=C2C(=O)c3ccccc3C2=O)o1	13	42*	-2	-2	79*	47*	-23	Scp1 DSF=12*
Cc1cc(C)c2c(n1)SCC(=O)N2CC(=O)Nc1c(C)cccc1C	-2	3	2	-6	52*	-14	-11
Cc1ccc(NC(=O)C2C3CCCC2C3c2ccccc2)cc1C (stereo not drawn)	-2	4	-1	-2	2	·	·
Cc1ccc(NC(=O)CSc2nnc(C)n2C2CC2)cc1S(=O)(=O)N1CCOCC1	-1	-4	0	-2	-2	·	·
CC1=C(C#N)c2nc(N)c(C#N)c(C)c2/C1=C\c1ccc(C)cc1	·	·	-1	-2	·	·	·
CCCCNC(=O)COC(=O)c1c2c(nc3ccccc13)CCC2	4	8	2	2	62*	46*	-7	Scp1 DSF=8.4*
Cc1ccc(Cl)cc1N1CCN(C(=O)CN(c2ccccc2)S(=O)(=O)N(C)C)CC1	24	23	6	3	68*	70*	-11	Scp1 DSF=-11
Cc1ccc(C(=O)COC(=O)CNC(=O)c2ccccc2)s1	0	1	-1	-1	0	·	·
COc1ccccc1-c1nn2c(-c3ccco3)nnc2s1	7	0	4	1	51*	60*	-4	Scp1 DSF=-7
COc1ccc(OCC(=O)Nc2ccc3oc(=O)ccc3c2)cc1	-3	0	0	1	-2	·	·
O=C1C2C3C=CC(C3)C2C(=O)N1Nc1ccc([N+](=O)[O-])cc1[N+](=O)[O-] (stereo not drawn)	-3	0	2	-6	-2	·	·
COc1ccc(C2CCCN2CC(O)COc2ccccc2C(C)C)cc1 (stereo not drawn)	1	0	-1	-1	61*	-22	-18
O=C(CN1CCc2cc3c(cc2C1)OCCCO3)Nc1cccc(Br)c1	2	-1	2	3	-2	·	·
O=C(NCc1ccco1)C1CCCN(S(=O)(=O)c2ccc(-n3cnnn3)cc2)C1 (stereo not drawn)	1	0	-1	-2	76*	69*	-7	Scp1 DSF=3
Cc1ccc(-c2cc(C(=O)Nc3cccnc3)c3ccccc3n2)o1	2	1	1	-3	60*	57*	-1	Scp1 DSF=5.7*
Cc1nn(Cc2ccccc2Cl)c(C)c1NC(=O)c1noc(C(C)C)c1[N+](=O)[O-]	-1	-1	4	-1	63*	-113	-10
Cc1nc2c(C(=O)NCc3ccccc3Cl)c[nH]n2c(=O)c1Cl	0	-1	2	14	1	·	·
Cc1cc(NC(=O)CSc2nnc(NCc3ccccc3)s2)no1	0	1	0	4	-3	·	·
COc1ccc(OC)c(/C=N/N(CCC#N)C2=NS(=O)(=O)c3ccccc32)c1	0	-2	2	-1	76*	-15	-16
COc1ccc(NC(C)=[N+](C)CCNS(=O)(=O)c2ccc(Cl)cc2)cc1	-1	-4	0	0	96*	93*	-4	Scp1 DSF=-21
O=C(N/N=C/c1ccccc1OC(F)F)c1cc(-c2ccncc2)nc2ccccc12	1	0	0	4	-6	·	·
O=C(N/N=C/c1ccc([N+](=O)[O-])o1)c1cn2ccc3ccccc3c2n1	7	-1	1	3	80*	-11	-16
Cc1ccccc1OCc1n(CC(=O)OC2CC(C)CCC2C(C)C)c2ccccc2[n+]1C (stereo not drawn)	0	6	2	10	8	·	·
SMILES	LMPTP inh	STEP inh	PP5 primary	PP1 counter	Scp-1 inhibitor	Scp-1 conf	MG interference	others
CCCn1c(=O)c2sccc2n2c(CCCC(=O)NCc3ccco3)nnc12	2	17	0	1	69*	54*	-9	Scp1 DSF=-5
O=C1C(=O)N(CCO)C(c2ccccc2)/C1=C(\O)c1ccccc1 (stereo not drawn)	-3	0	4	-4	57*	-11	-13
O=C(Nc1ccc(F)cc1)N1CCN(C/C=C/c2ccccc2)CC1	-1	-2	4	-3	-4	·	·
Cc1c(NS(=O)(=O)c2cc(C(=O)Nc3ccc(F)cc3Cl)ccc2Cl)c(=O)n(-c2ccccc2)n1C	-1	-4	·	·	-2	·	·
CCn1c(=O)cc(OCC(=O)NCc2ccc(C)o2)c2ccccc21	2	2	0	5	-6	·	·
CCCCNc1nnc(Cc2ccc(Cl)cc2)c(=O)[nH]1	5	28	·	·	97*	76*	-11	Scp1 DSF=-2
CC(C)[C@H](NC(=O)c1ccco1)C(=O)OCc1cc(=O)n2c(n1)sc1ccccc12	21	0	1	-1	83*	59*	-14	Scp1 DSF=2
Cc1ccc(N2CC(C(=O)NCc3ccco3)CC2=O)cc1Cl (stereo not drawn)	0	0	1	0	1	·	·
O=C(O)c1ccc(NC(=O)C2C3CCC(C3)C2C(=O)O)cc1 (stereo not drawn)	0	-1	2	-3	1	·	·
CCn1c(=O)c(=O)[nH]c2cc(C(=O)NCc3ccc(F)cc3)ccc21	1	1	0	-2	-4	-3	-5
O=C1NC(=S)SC1=Cc1cc(Br)ccc1O	0	-1	·	·	67*	2	-24
O=C1C2C(C(=O)N1/N=C/c1cc([N+](=O)[O-])c(O)cc1O)C1C=CC2C12CC2 (stereo not drawn)	17	12	-1	-2	64*	64*	-3	Scp1 DSF=5.9*
CCOc1ccc(NC(=NCc2ccc3c(c2)OCO3)SC2CC(=O)N(c3ccc(OCC)cc3)C2=O)cc1 (stereo not drawn)	1	-1	-1	-2	-4	·	·
COc1ccc(/C=C2\SC(=S)N(CCCC(=O)Nc3ccc(O)cc3)C2=O)cc1	0	-3	1	-3	-11	·	·
COc1ccccc1NC(=O)COC(=O)c1cc2c(s1)CCC2	27	40	·	·	66*	73*	-4	Scp1 DSF=0
O=C(NCCCc1ccccc1)C1CC(=O)N(c2ccc3c(c2)OCCO3)C1 (stereo not drawn)	2	2	0	2	-2	·	·

Source: PubChem
